The record followed here is ChEMBL document CHEMBL1134972, “Discovery of a potent and selective COX-2 inhibitor in the alkoxy lactone series with optimized metabolic profile” (Bioorg Med Chem Lett, 2002).

For data set [1], the target named is Prostaglandin G/H synthase 1 (Homo sapiens, UniProt P23219). Put plainly: In vitro inhibitory potency against Prostaglandin G/H synthase 1 in human whole blood assay. The format is tissue-based.
The test system of data set [2] is Rattus norvegicus. Put plainly: Antiinflammatory activity by using Rat paw edema assay. The format is functional. In a few lines: (§1)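 Rat in vivo models (paw edema, pyresis, hyperalgesia, adjuvant arthritis), with activity expressed as ED50 in mg/kg.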
The nature of data set [3]: Cmax in rat. The format is ADME, organism-based. The conditions noted are these: in vivo. The procedure, abridged: (§2)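 Rat pharmacokinetics at a 10 mg/kg dose, reporting half-life, Cmax (μM) and bioavailability (%).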
Data set [4] is filed under the species Rattus norvegicus. Put plainly: Antiinflammatory activity by using Rat pyresis assay. The format is functional. The procedure, abridged: as §1
The species entered for data set [5] is Rattus norvegicus. In words: Antiinflammatory activity by using Rat hyperalgesia assay. It counts as functional. The procedure, abridged:
as §1

The species entered for data set [6] is Rattus norvegicus. In words: Antiinflammatory activity by using Rat adjuvant arthritis assay. The format is functional. The procedure, abridged:
as §1

A short description of data set [7]: Half-life in rat. The format is ADME, organism-based. The conditions noted are these: in vivo. The procedure, abridged:
as §2

Data set [8] addresses T1, Prostaglandin G/H synthase 2 (Homo sapiens, UniProt P35354).
T1 sequence (P35354 whole entry): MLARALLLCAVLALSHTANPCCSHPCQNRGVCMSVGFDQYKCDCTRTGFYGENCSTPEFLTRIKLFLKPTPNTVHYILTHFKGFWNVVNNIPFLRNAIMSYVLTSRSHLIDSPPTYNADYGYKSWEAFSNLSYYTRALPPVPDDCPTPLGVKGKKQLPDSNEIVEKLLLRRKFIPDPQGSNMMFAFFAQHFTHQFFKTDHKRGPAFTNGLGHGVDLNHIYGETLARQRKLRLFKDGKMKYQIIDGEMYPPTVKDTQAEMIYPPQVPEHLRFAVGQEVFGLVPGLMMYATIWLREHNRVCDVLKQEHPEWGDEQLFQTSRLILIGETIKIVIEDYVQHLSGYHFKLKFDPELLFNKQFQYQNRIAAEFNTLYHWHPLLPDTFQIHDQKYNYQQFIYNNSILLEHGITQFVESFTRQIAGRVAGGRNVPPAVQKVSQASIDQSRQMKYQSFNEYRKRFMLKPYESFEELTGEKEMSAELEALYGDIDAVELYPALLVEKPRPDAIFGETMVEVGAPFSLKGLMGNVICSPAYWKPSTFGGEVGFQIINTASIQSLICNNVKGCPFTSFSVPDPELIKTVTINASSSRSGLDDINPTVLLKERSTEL
Put plainly: In vitro inhibitory potency against Prostaglandin G/H synthase 2 in human whole blood assay. The format is tissue-based.

A short description of data set [9]: Bioavailability in rat. It counts as ADME, organism-based. The conditions noted are these: in vivo. The procedure, abridged: as §2

Chain of Prostaglandin G/H synthase 1 (P23219 whole entry): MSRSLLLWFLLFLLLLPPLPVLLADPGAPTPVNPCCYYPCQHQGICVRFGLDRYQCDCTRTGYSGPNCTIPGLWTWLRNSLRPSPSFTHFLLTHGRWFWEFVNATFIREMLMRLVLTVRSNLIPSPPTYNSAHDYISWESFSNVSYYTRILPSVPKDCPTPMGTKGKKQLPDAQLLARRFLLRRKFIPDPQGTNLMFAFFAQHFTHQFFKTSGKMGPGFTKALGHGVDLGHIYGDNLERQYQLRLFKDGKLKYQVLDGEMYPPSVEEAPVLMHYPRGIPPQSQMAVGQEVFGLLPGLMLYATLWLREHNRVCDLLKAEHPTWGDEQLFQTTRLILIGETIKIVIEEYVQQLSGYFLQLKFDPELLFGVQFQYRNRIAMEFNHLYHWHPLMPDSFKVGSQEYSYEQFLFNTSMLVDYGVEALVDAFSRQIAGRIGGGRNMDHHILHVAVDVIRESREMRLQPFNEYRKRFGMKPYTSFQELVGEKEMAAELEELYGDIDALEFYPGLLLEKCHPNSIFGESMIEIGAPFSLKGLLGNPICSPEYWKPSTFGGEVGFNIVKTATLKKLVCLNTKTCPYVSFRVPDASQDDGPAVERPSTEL

As to `CC(C)OC1=C(c2ccc(S(C)(=O)=O)cc2)C(C)(CC(F)(F)F)OC1=O` (stereo not given), the IC50 entry in data set [1] is “Not Active”.
Consider `CC(C)OC1=C(c2ccc(S(C)(=O)=O)cc2)C(C)(C)OC1=O`, for which the ED50 in the data set on Rattus norvegicus [2] worked out at 0.8 mg/kg; in the data set listed under Rattus norvegicus [4], 0.3 mg/kg; in the data set filed under Rattus norvegicus [5], 0.8 mg/kg; in the data set listed under Rattus norvegicus [6], 0.3 mg/kg. This compound showed a Cmax in data set [3] of 15 µM. The IC50 in [1] (read-out: IC50) is above 100000 nM. This compound also had a half-life in [7] of 7.1 h.
Turning to `CC[C@]1(C)OC(=O)C(OC(C)C)=C1c1ccc(S(C)(=O)=O)cc1`, the ED50 worked out at 1.2 mg/kg in the data set on Rattus norvegicus [2], 0.7 mg/kg in the data set filed under Rattus norvegicus [4], 0.7 mg/kg in the data set listed under Rattus norvegicus [5] and 3.3 mg/kg in the data set filed under Rattus norvegicus [6]. Besides, in [3], the Cmax was 1.7 µM. Also, the IC50 in data set [1] (read-out: IC50) is above 86000 nM; in [8] it was 400 nM. The bioavailability in data set [9] was 100%. The same compound gave a half-life in data set [7] of 2 h.
`CC[C@@]1(C)OC(=O)C(OC(C)C)=C1c1ccc(S(C)(=O)=O)cc1` (single isomer, unassigned): the ED50 in the data set on Rattus norvegicus [2] came out at 4.5 mg/kg; in the data set filed under Rattus norvegicus [4] it was 4.9 mg/kg. The concentration for half-maximal inhibition (IC50) in data set [1] (read-out: IC50) is above 100000 nM; in [8], 500 nM. In addition, the half-life in data set [7] is below 2 h.
Turning to `CS(=O)(=O)c1ccc(C2=C(c3ccccc3)C(=O)OC2)cc1` [ROFECOXIB], the ED50 stood at 1.5 mg/kg in the data set with Rattus norvegicus [2], 0.2 mg/kg in the data set listed under Rattus norvegicus [4], 1 mg/kg in the data set filed under Rattus norvegicus [5] and 0.8 mg/kg in the data set listed under Rattus norvegicus [6].
As for `COc1ccc2c(c1)c(CC(=O)O)c(C)n2C(=O)c1ccc(Cl)cc1` [INDOMETHACIN], the ED50 with Rattus norvegicus [2] was 2 mg/kg; in the data set filed under Rattus norvegicus [4], 1 mg/kg; in the data set listed under Rattus norvegicus [5] it was 1.4 mg/kg; in the data set listed under Rattus norvegicus [6], 0.2 mg/kg.

Usually IC50 stands for the concentration needed to halve the response being measured. Broadly, the ED50 is the dose that gives a 50% effect, or the effect in half of the subjects. By Cmax is commonly meant the peak of the concentration-time curve. The term half-life denotes the time needed for the level to fall by half in the phase considered. Usually bioavailability stands for dose-corrected exposure relative to a reference, in per cent.
